≈ marks a conversion by molar mass, not a printed value.
Key:
[1] = system: Plasmodium berghei; test: Antimalarial activity against Plasmodium berghei ANKA infected in Swiss mouse assessed as mean survival days at 50 mg/kg, ip administered once daily for 5 days (reference value: 11.2 day); assay type: functional
[2] = system: Plasmodium berghei; test: Antimalarial activity against Plasmodium berghei ANKA infected in Swiss mouse assessed as parasitaemia at 50 mg/kg, ip administered once daily for 5 days measured on 11 days post infection by flow cytometry (reference value: 44%); assay type: functional
In short: (§1)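 Mice infected with P. berghei GFP ANKA strain were dosed intraperitoneally once daily for 5 consecutive days, at 50 mg/kg for test compounds or 10 mg/kg for chloroquine as the reference. Parasitemia was measured in surviving animals on days 4, 7, 11 and 14 post infection by flow cytometry, using 10 μL blood in 2000 μL PBS. Percent reduction was calculated against vehicle-treated infected controls.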

[3] = system: Plasmodium berghei; test: Antimalarial activity against Plasmodium berghei ANKA infected in Swiss mouse assessed as suppression of parasitaemia at 50 mg/kg, ip administered once daily for […] measured on 4 days post infection by flow cytometry relative to control; assay type: functional
[4] = Toxicity in Swiss mouse infected with Plasmodium berghei ANKA assessed as change in body weight at 50 mg/kg, ip administered once daily for 5 days measured on 7 days post infection (reference value: 89%); assay type: organism-based; details: in vivo, 168 h
[5] = system: Plasmodium berghei; test: Antimalarial activity against Plasmodium berghei ANKA infected in Swiss mouse assessed as parasitaemia at 50 mg/kg, ip administered once daily for 5 days measured on 4 days post infection by flow cytometry (reference value: 17.1%); assay type: functional; in short: as §1
[6] = Toxicity in Swiss mouse infected with Plasmodium berghei ANKA assessed as change in body weight at 50 mg/kg, ip administered once daily for 5 days measured on 14 days post infection (reference value: 75%); assay type: organism-based; details: in vivo, 336 h
[7] = system: Plasmodium berghei; test: Antimalarial activity against Plasmodium berghei ANKA infected in Swiss mouse assessed as parasitaemia at 50 mg/kg, ip administered once daily for 5 days measured on 7 days post infection by flow cytometry (reference value: 19%); assay type: functional; in short: as §1
[8] = system: Plasmodium berghei; test: Antimalarial activity against Plasmodium berghei ANKA infected in Swiss mouse assessed as parasitaemia at 50 mg/kg, ip administered once daily for 5 days measured on 14 days post infection by flow cytometry (reference value: 64.6%); assay type: functional
[9] = Toxicity in Swiss mouse infected with Plasmodium berghei ANKA assessed as change in body weight at 50 mg/kg, ip administered once daily for 5 days measured on 11 days post infection (reference value: 81%); assay type: organism-based; details: in vivo, 264 h
[10] = Toxicity in Swiss mouse infected with Plasmodium berghei ANKA assessed as change in body weight at 50 mg/kg, ip administered once daily for 5 days measured on 4 days post infection (reference value: 100%); assay type: organism-based; details: in vivo, 96 h
[11] = system: MRC5; test: Cytotoxicity against human MRC5 cells after 24 hrs by resazurin dye based assay; assay type: cell-based; details: MRC5, 24 h
In short: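 MRC-5 human lung fibroblasts were grown in DMEM with 10% heat-inactivated FCS at 37 °C, 5% CO2. Cells were seeded at 4 x 10^4 per well and allowed to recover for at least 24 h, then exposed for 24 h to a two-fold dilution series (128 to 0.5 µM final). Cells were PBS-washed and incubated with resazurin for 3 h, and fluorescence was read at 560/590 nm. Tamoxifen served as positive control.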

[12] = system: Mycobacterium tuberculosis; test: Antitubercular activity against Mycobacterium tuberculosis H37Rv after 7 days by Resazurin microtitre assay; assay type: functional; details: 168 h
In short: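 Resazurin microtiter assay with M. tuberculosis H37Rv in Middlebrook 7H9 + 10% OADC + 0.5% glycerol + 0.1% casitone. Two-fold dilutions, final 50 to 3.12 µM. Inoculum from LJ subculture at McFarland 1, diluted 1:10. 7 days at 37 °C, normal atmosphere, then resazurin overnight. MIC is the lowest concentration preventing the blue-to-pink change, read visually.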

[13] = system: Plasmodium falciparum; test: Antiplasmodial activity against chloroquine-resistant Plasmodium falciparum K1 infected in human erythrocytes measured after 72 hrs Malstat/NBT reagent based assay; assay type: functional, organism-based; details: K1, 72 h
In short: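 Infected human red blood cells (1% parasitaemia, 2% haematocrit) incubated 72 h with compound, then frozen at -20 °C. Growth read by Malstat: haemolysate with Malstat reagent 15 min RT, then NBT/PES 2 h RT in dark, absorbance at 655 nm. Chloroquine positive control. IC50 reported.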

[14] = system: Mycobacterium tuberculosis; test: Antitubercular activity against Mycobacterium tuberculosis H37Rv ATCC 27294 after 1 to 2 weeks; assay type: functional
[15] = system: Plasmodium berghei; test: Antimalarial activity against Plasmodium berghei ANKA infected in Swiss mouse assessed as parasitaemia at 10 mg/kg, ip administered once daily for 5 days measured on 7 days post infection by flow cytometry (reference value: 19%); assay type: functional; in short: as §1
[16] = Toxicity in Swiss mouse infected with Plasmodium berghei ANKA assessed as change in body weight at 10 mg/kg, ip administered once daily for 5 days measured on 4 days post infection (reference value: 100%); assay type: organism-based; details: in vivo, 96 h
[17] = system: Plasmodium berghei; test: Antimalarial activity against Plasmodium berghei ANKA infected in Swiss mouse assessed as suppression of parasitaemia at 10 mg/kg, ip administered once daily for 5 days measured on 4 days post infection by flow cytometry relative to control; assay type: functional; in short: as §1
[18] = Toxicity in Swiss mouse infected with Plasmodium berghei ANKA assessed as change in body weight at 10 mg/kg, ip administered once daily for 5 days measured on 7 days post infection (reference value: 89%); assay type: organism-based; details: in vivo, 168 h
[19] = system: Plasmodium berghei; test: Antimalarial activity against Plasmodium berghei ANKA infected in Swiss mouse assessed as parasitaemia at 10 mg/kg, ip administered once daily for 5 days measured on 4 days post infection by flow cytometry (reference value: 17.1%); assay type: functional; in short: as §1
[20] = system: Plasmodium berghei; test: Antimalarial activity against Plasmodium berghei ANKA infected in Swiss mouse assessed as mean survival days at 10 mg/kg, ip administered once daily for 5 days (reference value: 11.2 day); assay type: functional
[21] = Toxicity in Swiss mouse infected with Plasmodium berghei ANKA assessed as change in body weight at 10 mg/kg, ip administered once daily for 5 days measured on 11 days post infection (reference value: 81%); assay type: organism-based; details: in vivo, 264 h
[22] = system: Plasmodium berghei; test: Antimalarial activity against Plasmodium berghei ANKA infected in Swiss mouse assessed as parasitaemia at 10 mg/kg, ip administered once daily for 5 days measured on 11 days post infection by flow cytometry (reference value: 44%); assay type: functional; in short: as §1

SMILES | IC50 [11] [µM] | MIC [12] [µM] | IC50 [13] [µM] | also measured
CC(C)OC(=O)OCOP(=O)(CCCC(=O)N(C)O)OCOC(=O)OC(C)C |  |  |  | MSD [1]: 15.3 days; Activity [2]: 3.7%; Activity [3]: 99%; Activity [4]: 105%; Activity [5]: 0.2%; Activity [6]: 100%; Activity [7]: 0.04%; Activity [8]: 16.4%; Activity [9]: 105%; Activity [10]: 104%
CCOC(=O)[C@H](CC(C)C)NP(=O)(CCCC(=O)N(C)O)N[C@@H](CC(C)C)C(=O)OCC | > 64 | 50 (≈ 24 µg/mL) | 3.91 | 
CCOC(=O)[C@H](C)NP(=O)(CCCC(=O)N(C)O)N[C@@H](C)C(=O)OCC | > 64 | 20 (≈ 7.91 µg/mL) | 5.06 | 
CCOC(=O)[C@H](Cc1ccccc1)NP(=O)(CCCC(=O)N(C)O)N[C@@H](Cc1ccccc1)C(=O)OCC | > 64 | > 50 | 4.71 | 
CC(=O)N(CCCP(=O)(OCOC(=O)OC(C)(C)C)OCOC(=O)OC(C)(C)C)OCc1ccc(-c2ccccc2)cc1 |  |  |  | MIC [14]: 5.3 to 21 µM (≈ 3.31 to 13.1 µg/mL)
CC(C)C[C@H](NP(=O)(CCCC(=O)N(C)O)N[C@@H](CC(C)C)C(=O)OC1CCCCC1)C(=O)OC1CCCCC1 | 7.65 | > 50 | 4.56 | 
CCOC(=O)[C@H](C)NP(=O)(N[C@@H](C)C(=O)OCC)C(CCC(=O)N(C)O)c1ccc(Cl)c(Cl)c1 (stereo not given in full) | > 64 | > 50 | > 36.6 | 
CCOC(=O)[C@H](Cc1ccc(OP(=O)(Oc2ccc(C[C@H](NC(C)=O)C(=O)OCC)cc2)C(CCC(=O)N(C)O)c2ccc(Cl)c(Cl)c2)cc1)NC(C)=O (stereo not given in full) | 36.9 | > 50 | > 41.1 | 
CCOC(=O)[C@@H](NP(=O)(CCCC(=O)N(C)O)N[C@H](C(=O)OCC)C(C)C)C(C)C | > 64 | > 50 | 12.7 | 
CCOC(=O)[C@@H]1CCCN1P(=O)(CCCC(=O)N(C)O)N1CCC[C@H]1C(=O)OCC | > 64 | > 50 | 10.2 | 
CC(C)C[C@H](NP(=O)(CCCC(=O)N(C)O)N[C@@H](CC(C)C)C(=O)OC(C)C)C(=O)OC(C)C | > 64 | > 50 | 4.97 | 
CC(C)C[C@H](NP(=O)(CCCC(=O)N(C)O)N[C@@H](CC(C)C)C(=O)OCc1ccccc1)C(=O)OCc1ccccc1 | 7.94 | > 50 | 2.02 | 
CCN(CC)CCCC(C)Nc1ccnc2cc(Cl)ccc12 (stereo not given) [CHLOROQUINE] |  |  |  | Activity [15]: 0.6%; Activity [16]: 99%; Activity [17]: 98.6%; Activity [18]: 101%; Activity [19]: 0.2%; MSD [20]: 14 days; Activity [21]: 101%; Activity [22]: 11.9%
CCCCCOC(=O)[C@H](CC(C)C)NP(=O)(CCCC(=O)N(C)O)N[C@@H](CC(C)C)C(=O)OCCCCC | 7.46 | > 50 | 2.37 | 
CCOC(=O)[C@@H](N)Cc1ccc(OP(=O)(CCCC(=O)N(C)O)Oc2ccc(C[C@H](N)C(=O)OCC)cc2)cc1 | > 64 | > 50 | 0.23 | 
CCOC(=O)[C@@H](NP(=O)(CCCC(=O)N(C)O)N[C@H](C(=O)OCC)[C@@H](C)CC)[C@@H](C)CC | > 64 | > 50 | 2 | 
COC(=O)[C@H](CC(C)C)NP(=O)(CCCC(=O)N(C)O)N[C@@H](CC(C)C)C(=O)OC | > 64 | > 50 | 1.76 | 
CCOC(=O)[C@H](CCCCN)NP(=O)(CCCC(=O)N(C)O)N[C@@H](CCCCN)C(=O)OCC | > 64 | > 50 | 0.96 | MSD [1]: 8.7 days; Activity [2]: 34.7%; Activity [3]: 0.6%; Activity [4]: 79%; Activity [5]: 17.1%; Activity [7]: 30.1%; Activity [9]: 67%; Activity [10]: 99%
CCOC(=O)[C@H](Cc1ccc(OP(=O)(CCCC(=O)N(C)O)Oc2ccc(C[C@H](NC(C)=O)C(=O)OCC)cc2)cc1)NC(C)=O | > 64 | > 50 | 0.31 | MSD [1]: 12.7 days; Activity [2]: 29.2%; Activity [3]: 82%; Activity [4]: 104%; Activity [5]: 3%; Activity [6]: 69%; Activity [7]: 6.5%; Activity [8]: 32.6%; Activity [9]: 86%; Activity [10]: 102%
